In ChEMBL document CHEMBL4725355, “Design, Synthesis, and Preclinical Evaluation of 3-Methyl-6-(5-thiophenyl)-1,3-dihydro-imidazo[4,5-b]pyridin-2-ones as Selective GluN2B Negative Allosteric Modulators for the Treatment of Mood Disorders” (J Med Chem, 2020):

How the values were obtained:
[1] = Cmax in Sprague-Dawley rat brain at 3 mg/kg, po after 2 hrs by LC-MS/MS analysis; type: ADME, organism-based; design: route oral, dose 3 mg/kg, time 2 hrs
Outline: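 Oral dose of 3 mg/kg in 20% HP-β-CD to rats. Brain concentration was measured alongside ex vivo GluN2B occupancy over a 6 h time course (0.5, 2 and 6 h), n=2.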

[2] = Tmax in Sprague-Dawley rat brain at 3 mg/kg, po by LC-MS/MS analysis; type: ADME, organism-based
Outline: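 Rats dosed orally at 3 mg/kg in 20% HP-β-CD. Brain concentrations were measured over a 6 h time course (0.5, 2, 6 h) alongside ex vivo GluN2B occupancy, n=2.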

[3] = Drug level in Sprague-Dawley rat brain hippocampus at 0.03 mg/kg, iv after 60 min by LC-MS/MS analysis; type: ADME, organism-based; conditions: read-out: Drug uptake
Outline: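 Single i.v. dose of 0.03 mg/kg in 50% (w/v) PEG/water, pH 7.4; rats n=3 per group, killed at 5, 10, 30, 60 and 120 min. Cerebellum, cortex, striatum and hippocampus dissected, weighed and homogenized; drug quantified by LC-MS/MS and normalized to tissue weight. P<0.05 taken as significant versus cerebellum.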

Rattus norvegicus = test: Ex vivo receptor occupancy at GluN2B in po dosed Sprague-Dawley rat assessed as total plasma concentration causing 70% 3-[3H] 1-(azetidin-1-yl)-2-[6-(4-fluoro-3-methyl-phenyl)pyrrolo[3,2-b]pyridin-1-yl]-ethanone labelling measured after 60 mins by autoradiography; type: functional, organism-based
Outline: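 Oral dosing in rat at 8 dose levels, vehicle 20% HP-β-CD, 3 animals per group. Hippocampal GluN2B occupancy was measured ex vivo by autoradiography at 60 min post dose with the [3H] pyrrolopyridine tracer on brain slices. Labelling was expressed as percent of naïve control rats. EC70 was taken as the total (bound + unbound) plasma concentration giving 70% occupancy, with a 95% confidence interval.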

Cytochrome P450 1A2 = target: T1, Cytochrome P450 1A2 (Homo sapiens, UniProt P05177); test: Inhibition of CYP1A2 in human liver microsomes using phenacetin as substrate measured after 15 mins by LC-MS/MS analysis; type: ADME
T1 sequence (P05177 whole entry): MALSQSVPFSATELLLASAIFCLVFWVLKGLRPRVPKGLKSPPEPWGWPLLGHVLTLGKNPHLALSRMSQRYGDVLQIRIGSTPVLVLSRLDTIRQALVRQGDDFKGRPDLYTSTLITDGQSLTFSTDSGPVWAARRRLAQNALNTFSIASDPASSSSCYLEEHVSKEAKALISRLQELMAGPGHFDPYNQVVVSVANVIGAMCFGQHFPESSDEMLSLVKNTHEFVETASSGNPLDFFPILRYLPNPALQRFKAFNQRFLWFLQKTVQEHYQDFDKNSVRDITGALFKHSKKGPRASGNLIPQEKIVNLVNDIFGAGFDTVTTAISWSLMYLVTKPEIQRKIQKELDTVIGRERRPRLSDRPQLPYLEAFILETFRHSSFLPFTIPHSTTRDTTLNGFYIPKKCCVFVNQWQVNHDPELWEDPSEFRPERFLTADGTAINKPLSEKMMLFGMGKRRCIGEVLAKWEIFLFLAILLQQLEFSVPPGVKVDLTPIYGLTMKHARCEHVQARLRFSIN
Outline: (§1)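 Human liver microsomes incubated with isoform-specific probe substrates and the test compound at concentrations up to 20 µM. IC50 derived from inhibition of metabolite formation; mean of two independent experiments, with known specific inhibitors as positive controls.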

Cytochrome P450 3A4 = Cytochrome P450 3A4 (Homo sapiens, UniProt P08684); test: Inhibition of CYP3A4 in human liver microsomes using nifedipine as substrate measured after 15 mins by LC-MS/MS analysis; type: ADME; outline: as §1
[4] = Tmax in dog at 0.5 mg/kg, po by LC-MS/MS analysis; type: ADME, organism-based, Canis lupus familiaris; conditions: in vivo
[5] = Volume of distribution at steady state in Sprague-Dawley rat at 0.5 mg/kg, iv by LC-MS/MS analysis; type: ADME, organism-based; conditions: in vivo, read-out: Vdss
Outline: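 Rat PK at 0.5 mg/kg i.v. and 2.5 mg/kg p.o., vehicle 20% HP-β-CD. n=3, values given as mean ± SD.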

[6] = Cmax in Sprague-Dawley rat at 500 mg/kg, po administered via gavage after 24 hrs using HPMC formulation by LC-MS/MS analysis; type: ADME, organism-based; design: route oral, time 24 hrs, dose 500 mg/kg; conditions: in vivo
Outline: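 Single oral gavage dose to male Sprague Dawley rats, 3 per dose level. Vehicles were a standard suspension in 5% HPMC (125, 250, 500 or 1000 mg/kg) or a nanosuspension (API:polymer 4:1), with stock diluted in vehicle on the day of dosing (100, 250 or 500 mg/kg). Blood was sampled at time points from 0.5 to 24 h.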

[7] = target: T2, Aryl hydrocarbon receptor (Homo sapiens, UniProt P35869); test: Activation of human AHR expressed in human 1A2-DRE cells assessed as induction of CYP1A by luciferase reporter gene assay relative to control; type: ADME, cell-based
T2 sequence (P35869 whole entry): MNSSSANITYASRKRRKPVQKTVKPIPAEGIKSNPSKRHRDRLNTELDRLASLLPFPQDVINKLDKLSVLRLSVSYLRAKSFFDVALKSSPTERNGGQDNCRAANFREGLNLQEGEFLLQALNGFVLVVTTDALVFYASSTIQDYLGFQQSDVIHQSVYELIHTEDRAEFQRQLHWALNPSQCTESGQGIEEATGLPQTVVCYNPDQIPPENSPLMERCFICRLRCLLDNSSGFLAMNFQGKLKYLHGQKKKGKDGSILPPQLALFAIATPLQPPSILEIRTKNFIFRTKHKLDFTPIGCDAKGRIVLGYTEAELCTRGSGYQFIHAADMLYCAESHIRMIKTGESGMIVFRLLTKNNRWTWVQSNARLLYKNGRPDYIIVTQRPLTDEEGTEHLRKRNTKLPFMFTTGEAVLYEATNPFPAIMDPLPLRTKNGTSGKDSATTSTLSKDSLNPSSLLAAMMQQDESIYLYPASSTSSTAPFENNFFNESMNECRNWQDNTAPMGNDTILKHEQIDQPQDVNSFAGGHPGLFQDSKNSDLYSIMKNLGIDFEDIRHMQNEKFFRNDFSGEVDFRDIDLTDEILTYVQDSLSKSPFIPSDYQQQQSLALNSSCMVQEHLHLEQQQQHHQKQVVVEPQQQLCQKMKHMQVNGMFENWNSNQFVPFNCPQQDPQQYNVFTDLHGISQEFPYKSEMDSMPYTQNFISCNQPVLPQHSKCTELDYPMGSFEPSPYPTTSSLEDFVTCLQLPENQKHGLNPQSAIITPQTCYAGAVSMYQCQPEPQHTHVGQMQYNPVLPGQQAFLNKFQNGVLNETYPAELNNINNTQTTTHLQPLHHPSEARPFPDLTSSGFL
Outline: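 Luciferase reporter lines were used. DPX2 is HepG2 carrying human PXR plus a CYP3A4 promoter-luciferase construct. 1A2-DRE carries human AhR plus a CYP1A2 promoter with 3 DRE copies. Luminescence was read with ONE-Glo. Activation was expressed relative to rifampicin (PXR) or omeprazole (AhR).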

Chain of Cytochrome P450 3A4 (P08684 whole entry): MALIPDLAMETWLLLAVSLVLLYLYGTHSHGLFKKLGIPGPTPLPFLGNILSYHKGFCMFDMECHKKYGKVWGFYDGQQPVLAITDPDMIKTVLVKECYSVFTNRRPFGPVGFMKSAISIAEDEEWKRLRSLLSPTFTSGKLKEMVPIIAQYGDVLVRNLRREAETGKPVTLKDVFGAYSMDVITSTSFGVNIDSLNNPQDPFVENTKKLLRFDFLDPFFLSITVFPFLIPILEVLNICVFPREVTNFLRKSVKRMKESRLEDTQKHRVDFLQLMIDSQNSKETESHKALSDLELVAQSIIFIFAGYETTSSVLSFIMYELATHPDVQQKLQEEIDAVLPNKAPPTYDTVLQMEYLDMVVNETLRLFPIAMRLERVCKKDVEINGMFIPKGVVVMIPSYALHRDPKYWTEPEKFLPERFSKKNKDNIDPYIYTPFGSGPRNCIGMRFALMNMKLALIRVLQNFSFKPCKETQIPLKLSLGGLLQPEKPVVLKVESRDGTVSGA

`Cn1c(=O)n(CC(=O)N2CCC2)c2cc(-c3ccc(C(F)(F)F)s3)cnc21` showed a Cmax [1] of 765 ng/g, a Tmax [2] of 30 min and a concentration at 1 h [3] of 20.9 ng/mL. The Cp (Rattus norvegicus) was 716 ng/mL, the IC50 (Cytochrome P450 1A2) was over 50 µM and the IC50 (Cytochrome P450 3A4) was over 50 µM. The Tmax [4] was 15 min, the Vd [5] was 1.9 L/kg and the Cmax [6] was 6140 ng/mL. It also gave an Activity [7] of under 20%.
